ChEMBL document CHEMBL3813699, “Structure-Activity Relationships of a Diverse Class of Halogenated Phenazines That Targets Persistent, Antibiotic-Tolerant Bacterial Biofilms and Mycobacterium tuberculosis” (J Med Chem, 2016)
≈ marks a conversion by molar mass, not a printed value. Calls of active or inactive are those of the source. The calls are words filed in the database; no cut-off is given here.

Assays:
[1] = tested on: Enterococcus faecium; experiment: Antibacterial activity against vancomycin-resistant Enterococcus faecium ATCC 700221 incubated for 16 to 18 hrs by broth microdilution method; format: functional
[2] = tested on: HeLa; experiment: Cytotoxicity against human HeLa cells after 24 hrs by LDH release assay; format: cell-based
Outline: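 HeLa in DMEM + 10% FBS, 37 °C 5% CO2, at 70–80% confluence treated with 25, 50, 100 µM for 24 h; DMSO vehicle; Triton X-100 2% v/v max-LDH control, medium-only negative; supernatant with LDH reaction mix 30 min room temperature, stopped, absorbance 490 nm.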

[3] = tested on: Staphylococcus aureus; experiment: Antibiofilm activity against methicillin-resistant Staphylococcus aureus isolate 2 assessed as biofilm eradication incubated for 24 hrs by CBD assay; format: functional; conditions: for MBC: Staphylococcus aureus, isolate 2, 24 h
Outline: (§1)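 Calgary Biofilm Device: pegs inoculated with mid-log culture diluted 1,000-fold in TSB + 0.5% glucose, 24 h 37 °C; washed pegs challenged with 2-fold dilutions 24 h 37 °C; pegs moved to fresh TSBG 24 h; MBEC = lowest concentration leaving no turbidity; 2–6 independent experiments.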

[4] = tested on: Staphylococcus aureus; experiment: Antibacterial activity against methicillin-resistant Staphylococcus aureus clinical isolate 2 incubated for 16 hrs by broth microdilution method in presence of Cu2+; format: functional; conditions: isolate 2, 16 h
[5] = tested on: Staphylococcus aureus; experiment: Antibiofilm activity against methicillin-resistant Staphylococcus aureus BAA-1707 assessed as biofilm eradication incubated for 24 hrs by CBD assay; format: functional; conditions: for MBC: Staphylococcus aureus, BAA-1707, 24 h; outline: as §1
[6] = tested on: Staphylococcus aureus; experiment: Antibacterial activity against methicillin-resistant Staphylococcus aureus clinical isolate 2 incubated for 16 hrs by broth microdilution method in presence of Fe2+; format: functional; conditions: isolate 2, 16 h
[7] = tested on: Enterococcus faecium; experiment: Antibiofilm activity against […]-resistant Enterococcus faecium ATCC 700221 assessed as biofilm eradication incubated for 24 hrs by CBD assay; format: functional; conditions: for MBC: Enterococcus faecium, ATCC 700221, 24 h; outline: as §1
[8] = Induction of hemolysis in human RBC at 200 uM incubated for 1 hr; format: cell-based, Erythrocyte; conditions: red blood cells, read-out: Activity
Outline: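 Human RBCs (EDTA), washed three times in Tris-buffered saline pH 7.2; 2% hRBC with compound at final 200 µM, 1 h 37 °C; supernatant OD405; % hemolysis relative to DMSO (0%) and Triton X (100%).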

[9] = tested on: Staphylococcus epidermidis; experiment: Antibacterial activity against methicillin-resistant Staphylococcus epidermidis ATCC 35984 assessed as biofilm eradication incubated for 24 hrs by CBD assay; format: functional; conditions: for MBC: Staphylococcus epidermidis, ATCC 35984, 24 h; outline: as §1
[10] = tested on: Staphylococcus aureus; experiment: Antibiofilm activity against methicillin-resistant Staphylococcus aureus BAA-44 assessed as biofilm eradication incubated for 24 hrs by CBD assay; format: functional; conditions: for MBC: Staphylococcus aureus, BAA-44, 24 h; outline: as §1
[11] = tested on: Staphylococcus aureus; experiment: Antibacterial activity against methicillin-resistant Staphylococcus aureus clinical isolate 2 incubated for 16 hrs by broth microdilution method; format: functional; conditions: isolate 2, 16 h
[12] = tested on: Staphylococcus aureus; experiment: Antibacterial activity against methicillin-resistant Staphylococcus aureus clinical isolate 2 incubated for 16 hrs by broth microdilution method in presence of tiron; format: functional; conditions: isolate 2, 16 h
[13] = tested on: Staphylococcus aureus; experiment: Ratio of MIC for methicillin-resistant Staphylococcus aureus clinical isolate 2 in absence and presence of Cu2+; format: functional
[14] = tested on: Staphylococcus aureus; experiment: Ratio of MIC for methicillin-resistant Staphylococcus aureus clinical isolate 2 in absence and presence of tiron; format: functional; parameters: scale not given here
[15] = tested on: Staphylococcus aureus; experiment: Antibacterial activity against methicillin-resistant Staphylococcus aureus clinical isolate 2 incubated for 16 to 18 hrs by broth microdilution method; format: functional
[16] = tested on: Staphylococcus epidermidis; experiment: Antibacterial activity against methicillin-resistant Staphylococcus epidermidis ATCC 35984 incubated for 16 to 18 hrs by broth microdilution method; format: functional
[17] = tested on: Staphylococcus aureus; experiment: Antibacterial activity against methicillin-resistant Staphylococcus aureus BAA-1707 incubated for 16 to 18 hrs by broth microdilution method; format: functional
[18] = tested on: Staphylococcus aureus; experiment: Ratio of MBEC to MBC for methicillin-resistant Staphylococcus aureus clinical isolate 2 biofilm eradication; format: functional
Outline: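 From the same CBD challenge plate, MBC taken by subculturing 20 µL into 180 µL TSBG overnight at 37 °C (no turbidity); MBEC from recovered pegs in fresh TSBG 24 h; ratio MBEC:MBC against MRSA-2.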

[19] = tested on: Staphylococcus aureus; experiment: Antibacterial activity against Staphylococcus aureus ATCC 25923 incubated for 16 to 20 hrs by broth microdilution method; format: functional
[20] = tested on: Staphylococcus epidermidis; experiment: Antibacterial activity against Staphylococcus epidermidis ATCC 12228 incubated for 16 to 20 hrs by broth microdilution method; format: functional
[21] = tested on: Mycobacterium tuberculosis; experiment: Antibacterial activity against Mycobacterium tuberculosis H37Ra ATCC 25177 after 7 days by two-fold serial dilution method; format: functional; conditions: H37Ra ATCC 25177, 168 h
[22] = Aqueous solubility of compound in media after 16 hrs; format: physicochemical
[23] = tested on: Staphylococcus aureus; experiment: Antibacterial activity against methicillin-resistant Staphylococcus aureus clinical isolate 2 incubated for 16 hrs by broth microdilution method in presence of thiourea; format: functional, organism-based
[24] = Metal chelating activity assessed as insoluble Cu2+-compound complex formation by UV-vis spectroscopic analysis; format: physicochemical
Outline: (§2)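 UV-vis monitoring after adding 0.5 equivalents CuSO4 or ammonium iron(II) sulfate to stirred 10 mM ligand in DMSO; Cu stoichiometry from free ligand remaining after 2 h room-temperature stirring with varying CuSO4 in methanol, filtered, redissolved in DMSO, A440 against calibration curve.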

[25] = Metal chelating activity assessed as soluble Fe2+-compound complex formation by UV-vis spectroscopic analysis; format: physicochemical; outline: as §2
[26] = tested on: Staphylococcus aureus; experiment: Antibacterial activity against methicillin-resistant Staphylococcus aureus clinical isolate 2 incubated for 16 hrs by broth microdilution method in presence of ascorbic acid; format: functional, organism-based
[27] = tested on: Staphylococcus aureus; experiment: Antibacterial activity against methicillin-resistant Staphylococcus aureus clinical isolate 2 incubated for 16 hrs by broth microdilution method in presence of MnTBAP; format: functional, organism-based

## Oc1c(Br)cc(I)c2nc3ccccc3nc12
[1]
  MIC: 6.25 µM (≈ 2.51 µg/mL)
[2]
  IC50: > 100 µM
[3]
  MBEC: 62.5 µM
  MBC: 31.3 µM (≈ 12.6 µg/mL)
[4]
  MIC: 50 µM
[5]
  MBEC: 93.8 µM
  MBC: 23.5 µM (≈ 9.42 µg/mL)
[6]
  MIC: 6.25 µM
[7]
  MBEC: 5.9 µM
  MBC: 3 µM (≈ 1.2 µg/mL)
[8]
  hemolysis at 1 h, 200 µM: 2.9%
[9]
  MBEC: 188 µM
  MBC: 11.7 µM (≈ 4.69 µg/mL)
[10]
  MBEC: 93.8 µM
  MBC: 46.9 µM (≈ 18.8 µg/mL)

## Oc1cccc2cccnc12 [OXYQUINOLINE]
[4]
  MIC: 3.13 µM
[11]
  MIC: 6.25 µM (≈ 0.907 µg/mL)
[6]
  MIC: 6.25 µM
[12]
  MIC: > 100 µM
[13]
  Ratio: <2
[14]
  Ratio: 16

## CC(=O)NC[C@H]1CN(c2ccc(N3CCOCC3)c(F)c2)C(=O)O1 [LINEZOLID]
[1]
  MIC: 3.13 µM (≈ 1.06 µg/mL)
[15]
  MIC: 3.13 µM (≈ 1.06 µg/mL)
[16]
  MIC: 3.13 µM (≈ 1.06 µg/mL)
[5]
  MBEC: >2000 µM
  MBC: 31.3 µM (≈ 10.6 µg/mL)
[11]
  MIC: 6.25 µM (≈ 2.11 µg/mL)
[6]
  MIC: 6.25 µM
[17]
  MIC: 12.5 µM (≈ 4.22 µg/mL)
[8]
  hemolysis at 1 h, 200 µM: ≤ 1%

## C[C@H]1c2cccc(O)c2C(=O)C2=C(O)[C@]3(O)C(=O)C(C(N)=O)=C(O)[C@@H](N(C)C)[C@@H]3[C@@H](O)[C@@H]21.O [DOXYCYCLINE]
[18]
  Ratio: >23
[3]
  MBEC: 46.9 µM
  MBC: 2 µM

## Oc1c(Br)ccc2nc3ccccc3nc12
[19]
  MIC: 6.25 µM (≈ 1.72 µg/mL)
[20]
  MIC: 1.7 µg/mL (≈ 6.18 µM)

## Oc1ccc(I)c2nc3cc(Cl)c(Cl)cc3nc12
[1]
  MIC: 3.13 µM (≈ 1.22 µg/mL)
[2]
  IC50: > 100 µM
[15]
  MIC: 0.39 µM (≈ 0.152 µg/mL)
[3]
  MBEC: 37.5 µM
  MBC: 25 µM (≈ 9.77 µg/mL)
[16]
  MIC: 0.78 µM (≈ 0.305 µg/mL)
[5]
  MBEC: >200 µM
  MBC: 75 µM (≈ 29.3 µg/mL)
[6]
  MIC: 3.13 µM
[17]
  MIC: 0.15 µM (≈ 0.0586 µg/mL)
[21]
  MIC: 3.13 µM (≈ 1.22 µg/mL)
[7]
  MBC: 3.13 µM (≈ 1.22 µg/mL)
[12]
  MIC: 0.2 µM
[22]
  solubility at 16 h: 200 µM (≈ 78.2 µg/mL)
[8]
  hemolysis at 1 h, 200 µM: 1.4%
[9]
  MBEC: 75 µM
  MBC: 9.38 µM (≈ 3.67 µg/mL)
[10]
  MBEC: >200 µM
  MBC: 75 µM (≈ 29.3 µg/mL)

## Oc1c(Br)cc(Br)c2nc3ccccc3nc12
[1]
  MIC: 6.25 µM (≈ 2.21 µg/mL)
[2]
  IC50: > 100 µM
[19]
  MIC: 0.78 µM (≈ 0.276 µg/mL)
[23]
  Activity: Active
[3]
  MBEC: 93.8 µM
  MBC: 15.6 µM (≈ 5.52 µg/mL)
[4]
  MIC: 75 µM
[5]
  MBEC: 375 µM
  MBC: 62.5 µM (≈ 22.1 µg/mL)
[6]
  MIC: 3.13 µM
[21]
  MIC: 25 µM (≈ 8.85 µg/mL)
[24]
  Activity: Active
[8]
  hemolysis at 1 h, 200 µM: ≤ 1%
[9]
  MBEC: 250 µM
  MBC: 23.5 µM (≈ 8.32 µg/mL)
[20]
  MIC: 0.27 µg/mL (≈ 0.763 µM)
[25]
  Activity: Active
[26]
  Activity: Active
[27]
  Activity: Active
[10]
  MBEC: 188 µM
  MBC: 62.5 µM (≈ 22.1 µg/mL)

## CN(C)[C@@H]1C(O)=C(C(N)=O)C(=O)[C@@]2(O)C(O)=C3C(=O)c4c(O)cccc4[C@@](C)(O)[C@H]3C[C@@H]12 [TETRACYCLINE]
[4]
  MIC: 1.56 µM
[11]
  MIC: 1.17 µM (≈ 0.52 µg/mL)
[6]
  MIC: 18.8 µM
[13]
  Ratio: <2
